Assay results taken from ChEMBL document CHEMBL5724801, “EUbOPEN Chemogenomics Library - Multiplex” (2024).
Values joined by “and” are separate entries in the source; they are usually repeats but may differ in a detail not shown here. Identical values can stand only once.

Legend:
Format in all cases: toxicity, cell-based
[1] = test system: U2OS; assay: Multiplex assay against U2OS; settings: human
Outline: (§1)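 On a CQ1 microscope at 37°C and 5% CO2, live cells were imaged after compound addition. They had been stained at seeding with Hoechst33342, BioTracker Green Microtubule Cytoskeleton Dye, MitoTracker Red and Annexin V Alexa Fluor 680. CellPathfinder machine-learning gating assigned cells to Hoechst high-intensity objects or normal cells, normal cells to healthy, pyknosed or fragmented nuclei, and pyknosed cells to mitotic or apoptotic. Tubulin, mitochondrial-mass and membrane-permeability phenotypes are per cents of healthy-nucleus cells.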

[2] = test system: Fibroblast; assay: Multiplex assay against human fibroblast; outline: as §1
[3] = test system: HEK-293T; assay: Multiplex assay against HEK293T; settings: human; outline: as §1
[4] = 12 h, 1 µM, compound concentration 1 uM
[5] = 12 h, 10 µM, compound concentration 10 uM
[6] = 24 h, 1 µM, compound concentration 1 uM
[7] = 24 h, 10 µM, compound concentration 10 uM
[8] = 48 h, 1 µM, compound concentration 1 uM
[9] = 48 h, 10 µM, compound concentration 10 uM

CC(=O)NCCc1c(Cc2ccccc2)[nH]c2ccccc12 [LUZINDOLE]
Population Apoptotic (%) [1, 4]: 72% and 100% | Population Fragmented Nuclei (%) [1, 4]: 25% and 19% | Population Healthy Nuclei (%) [1, 4]: 65% and 77% | Population Hoechst High Intensity Objects (%) [1, 4]: 3% and 2% | Population Membrane Permeable-Phenotype (%) [1, 4]: 3% and 6% | Population Mitochondria Different-Phenotype (%) [1, 4]: 4% and 2% | Population Normal (%) [1, 4]: 96% and 97% | Population Pyknosed Nuclei (%) [1, 4]: 9% and 3% | Population Tubulin-Different-Phenotype (%) [1, 4]: 1% and 2% | Total Cell Count [1, 4]: 233 and 134 | Population Apoptotic (%) [1, 5]: 81% and 76% | Population Fragmented Nuclei (%) [1, 5]: 26% and 13% | Population Healthy Nuclei (%) [1, 5]: 65% and 78% | Population Hoechst High Intensity Objects (%) [1, 5]: 2% and 1% | Population Membrane Permeable-Phenotype (%) [1, 5]: 8% and 5% | Population Mitochondria Different-Phenotype (%) [1, 5]: 3% and 2% | Population Mitotic Cells (%) [1, 5]: 18% and 23% | Population Normal (%) [1, 5]: 97% and 98% | Population Pyknosed Nuclei (%) [1, 5]: 7% | Population Tubulin-Different-Phenotype (%) [1, 5]: 4% and 3% | Total Cell Count [1, 5]: 291 and 179 | Population Apoptotic (%) [1, 6]: 90% and 88% | Population Fragmented Nuclei (%) [1, 6]: 19% and 18% | Population Healthy Nuclei (%) [1, 6]: 68% and 70% | Population Hoechst High Intensity Objects (%) [1, 6]: 4% and 0% | Population Membrane Permeable-Phenotype (%) [1, 6]: 2% and 5% | Population Mitochondria Different-Phenotype (%) [1, 6]: 3% and 1% | Population Mitotic Cells (%) [1, 6]: 10% and 11% | Population Normal (%) [1, 6]: 95% and 99% | Population Pyknosed Nuclei (%) [1, 6]: 12% and 10% | Population Tubulin-Different-Phenotype (%) [1, 6]: 3% and 4% | Total Cell Count [1, 6]: 260 and 156 | Population Apoptotic (%) [1, 7]: 88% and 85% | Population Fragmented Nuclei (%) [1, 7]: 25% and 11% | Population Healthy Nuclei (%) [1, 7]: 66% and 80% | Population Hoechst High Intensity Objects (%) [1, 7]: 2% and 0% | Population Membrane Permeable-Phenotype (%) [1, 7]: 6% | Population Mitochondria Different-Phenotype (%) [1, 7]: 3% and 1% | Population Mitotic Cells (%) [1, 7]: 12% and 15% | Population Normal (%) [1, 7]: 97% and 99% | Population Pyknosed Nuclei (%) [1, 7]: 7% and 8% | Population Tubulin-Different-Phenotype (%) [1, 7]: 4% and 3% | Total Cell Count [1, 7]: 342 and 236 | Population Apoptotic (%) [1, 8]: 91% and 80% | Population Fragmented Nuclei (%) [1, 8]: 16% and 11% | Population Healthy Nuclei (%) [1, 8]: 74% and 77% | Population Hoechst High Intensity Objects (%) [1, 8]: 2% and 1% | Population Membrane Permeable-Phenotype (%) [1, 8]: 3% and 8% | Population Mitochondria Different-Phenotype (%) [1, 8]: 2% and 1% | Population Mitotic Cells (%) [1, 8]: 8% and 20% | Population Normal (%) [1, 8]: 97% and 98% | Population Pyknosed Nuclei (%) [1, 8]: 9% and 11% | Population Tubulin-Different-Phenotype (%) [1, 8]: 2% and 4% | Total Cell Count [1, 8]: 395 and 217 | Population Apoptotic (%) [1, 9]: 89% and 100% | Population Fragmented Nuclei (%) [1, 9]: 21% and 11% | Population Healthy Nuclei (%) [1, 9]: 69% and 82% | Population Hoechst High Intensity Objects (%) [1, 9]: 2% and 1% | Population Membrane Permeable-Phenotype (%) [1, 9]: 6% and 5% | Population Mitochondria Different-Phenotype (%) [1, 9]: 3% and 2% | Population Mitotic Cells (%) [1, 9]: 10% and 0% | Population Normal (%) [1, 9]: 97% and 98% | Population Pyknosed Nuclei (%) [1, 9]: 8% and 5% | Population Tubulin-Different-Phenotype (%) [1, 9]: 3% | Total Cell Count [1, 9]: 446 and 354 | Population Apoptotic (%) [2, 4]: 41% and 40% | Population Fragmented Nuclei (%) [2, 4]: 15% and 25% | Population Healthy Nuclei (%) [2, 4]: 65% and 39% | Population Hoechst High Intensity Objects (%) [2, 4]: 1% and 4% | Population Membrane Permeable-Phenotype (%) [2, 4]: 2% and 9% | Population Mitochondria Different-Phenotype (%) [2, 4]: 7% and 11% | Population Mitotic Cells (%) [2, 4]: 58% and 59% | Population Normal (%) [2, 4]: 98% and 95% | Population Pyknosed Nuclei (%) [2, 4]: 18% and 34% | Population Tubulin-Different-Phenotype (%) [2, 4]: 30% and 50% | Total Cell Count [2, 4]: 129 and 134 | Population Apoptotic (%) [2, 5]: 19% and 21% | Population Fragmented Nuclei (%) [2, 5]: 15% and 26% | Population Healthy Nuclei (%) [2, 5]: 69% and 59% | Population Hoechst High Intensity Objects (%) [2, 5]: 2% | Population Mitochondria Different-Phenotype (%) [2, 5]: 7% and 4% | Population Mitotic Cells (%) [2, 5]: 80% and 78% | Population Normal (%) [2, 5]: 97% | Population Pyknosed Nuclei (%) [2, 5]: 15% and 13% | Population Tubulin-Different-Phenotype (%) [2, 5]: 42% and 32% | Total Cell Count [2, 5]: 140 and 105 | Population Apoptotic (%) [2, 6]: 54% and 45% | Population Fragmented Nuclei (%) [2, 6]: 21% and 25% | Population Healthy Nuclei (%) [2, 6]: 61% and 47% | Population Hoechst High Intensity Objects (%) [2, 6]: 0% and 5% | Population Membrane Permeable-Phenotype (%) [2, 6]: 0% and 8% | Population Mitochondria Different-Phenotype (%) [2, 6]: 3% and 8% | Population Mitotic Cells (%) [2, 6]: 45% and 54% | Population Normal (%) [2, 6]: 99% and 94% | Population Pyknosed Nuclei (%) [2, 6]: 16% and 26% | Total Cell Count [2, 6]: 134 and 137 | Population Apoptotic (%) [2, 7]: 47% and 23% | Population Fragmented Nuclei (%) [2, 7]: 15% and 27% | Population Healthy Nuclei (%) [2, 7]: 67% and 59% | Population Hoechst High Intensity Objects (%) [2, 7]: 2% and 3% | Population Membrane Permeable-Phenotype (%) [2, 7]: 1% and 5% | Population Mitochondria Different-Phenotype (%) [2, 7]: 5% and 3% | Population Mitotic Cells (%) [2, 7]: 52% and 76% | Population Normal (%) [2, 7]: 97% and 96% | Population Pyknosed Nuclei (%) [2, 7]: 17% and 12% | Population Tubulin-Different-Phenotype (%) [2, 7]: 29% and 33% | Total Cell Count [2, 7]: 138 and 105 | Population Apoptotic (%) [2, 8]: 75% and 39% | Population Fragmented Nuclei (%) [2, 8]: 15% and 27% | Population Healthy Nuclei (%) [2, 8]: 72% and 55% | Population Hoechst High Intensity Objects (%) [2, 8]: 5% and 8% | Population Membrane Permeable-Phenotype (%) [2, 8]: 2% and 9% | Population Mitochondria Different-Phenotype (%) [2, 8]: 3% and 5% | Population Mitotic Cells (%) [2, 8]: 25% and 60% | Population Normal (%) [2, 8]: 94% and 91% | Population Pyknosed Nuclei (%) [2, 8]: 12% and 16% | Population Tubulin-Different-Phenotype (%) [2, 8]: 24% and 46% | Total Cell Count [2, 8]: 134 and 149 | Population Apoptotic (%) [2, 9]: 80% and 54% | Population Fragmented Nuclei (%) [2, 9]: 19% and 34% | Population Healthy Nuclei (%) [2, 9]: 70% and 54% | Population Hoechst High Intensity Objects (%) [2, 9]: 3% and 4% | Population Membrane Permeable-Phenotype (%) [2, 9]: 0% and 3% | Population Mitochondria Different-Phenotype (%) [2, 9]: 3% | Population Mitotic Cells (%) [2, 9]: 20% and 45% | Population Normal (%) [2, 9]: 96% and 95% | Population Pyknosed Nuclei (%) [2, 9]: 10% | Population Tubulin-Different-Phenotype (%) [2, 9]: 34% and 50% | Total Cell Count [2, 9]: 147 and 111 | Population Apoptotic (%) [3, 4]: 38% and 43% | Population Fragmented Nuclei (%) [3, 4]: 7% and 5% | Population Healthy Nuclei (%) [3, 4]: 79% and 80% | Population Hoechst High Intensity Objects (%) [3, 4]: 11% and 8% | Population Membrane Permeable-Phenotype (%) [3, 4]: 0% | Population Mitochondria Different-Phenotype (%) [3, 4]: 54% and 68% | Population Mitotic Cells (%) [3, 4]: 61% and 56% | Population Normal (%) [3, 4]: 88% and 91% | Population Pyknosed Nuclei (%) [3, 4]: 12% and 13% | Population Tubulin-Different-Phenotype (%) [3, 4]: 39% and 27% | Total Cell Count [3, 4]: 412 and 304 | Population Apoptotic (%) [3, 5]: 37% and 53% | Population Fragmented Nuclei (%) [3, 5]: 8% and 5% | Population Healthy Nuclei (%) [3, 5]: 77% and 80% | Population Hoechst High Intensity Objects (%) [3, 5]: 10% and 9% | Population Membrane Permeable-Phenotype (%) [3, 5]: 0% | Population Mitochondria Different-Phenotype (%) [3, 5]: 61% and 72% | Population Mitotic Cells (%) [3, 5]: 62% and 46% | Population Normal (%) [3, 5]: 89% and 90% | Population Pyknosed Nuclei (%) [3, 5]: 14% | Population Tubulin-Different-Phenotype (%) [3, 5]: 45% and 35% | Total Cell Count [3, 5]: 379 and 315 | Population Apoptotic (%) [3, 6]: 20% and 40% | Population Fragmented Nuclei (%) [3, 6]: 12% and 7% | Population Healthy Nuclei (%) [3, 6]: 75% and 82% | Population Hoechst High Intensity Objects (%) [3, 6]: 7% and 8% | Population Membrane Permeable-Phenotype (%) [3, 6]: 0% | Population Mitochondria Different-Phenotype (%) [3, 6]: 33% and 45% | Population Mitotic Cells (%) [3, 6]: 80% and 60% | Population Normal (%) [3, 6]: 92% and 91% | Population Pyknosed Nuclei (%) [3, 6]: 11% and 10% | Population Tubulin-Different-Phenotype (%) [3, 6]: 26% and 18% | Total Cell Count [3, 6]: 546 and 379 | Population Apoptotic (%) [3, 7]: 40% and 28% | Population Fragmented Nuclei (%) [3, 7]: 9% and 11% | Population Healthy Nuclei (%) [3, 7]: 81% and 77% | Population Hoechst High Intensity Objects (%) [3, 7]: 10% and 11% | Population Membrane Permeable-Phenotype (%) [3, 7]: 1% and 0% | Population Mitochondria Different-Phenotype (%) [3, 7]: 40% and 58% | Population Mitotic Cells (%) [3, 7]: 60% and 71% | Population Normal (%) [3, 7]: 89% and 88% | Population Pyknosed Nuclei (%) [3, 7]: 8% and 11% | Population Tubulin-Different-Phenotype (%) [3, 7]: 32% and 24% | Total Cell Count [3, 7]: 502 and 388 | Population Apoptotic (%) [3, 8]: 24% and 46% | Population Fragmented Nuclei (%) [3, 8]: 16% and 12% | Population Healthy Nuclei (%) [3, 8]: 78% and 82% | Population Hoechst High Intensity Objects (%) [3, 8]: 3% and 6% | Population Membrane Permeable-Phenotype (%) [3, 8]: 1% and 0% | Population Mitochondria Different-Phenotype (%) [3, 8]: 16% and 23% | Population Mitotic Cells (%) [3, 8]: 75% and 53% | Population Normal (%) [3, 8]: 96% and 93% | Population Pyknosed Nuclei (%) [3, 8]: 5% | Population Tubulin-Different-Phenotype (%) [3, 8]: 12% and 13% | Total Cell Count [3, 8]: 965 and 522 | Population Apoptotic (%) [3, 9]: 27% and 36% | Population Fragmented Nuclei (%) [3, 9]: 13% and 11% | Population Healthy Nuclei (%) [3, 9]: 79% and 82% | Population Hoechst High Intensity Objects (%) [3, 9]: 9% and 6% | Population Membrane Permeable-Phenotype (%) [3, 9]: 0% | Population Mitochondria Different-Phenotype (%) [3, 9]: 27% and 32% | Population Mitotic Cells (%) [3, 9]: 72% and 63% | Population Normal (%) [3, 9]: 90% and 93% | Population Pyknosed Nuclei (%) [3, 9]: 7% and 5% | Population Tubulin-Different-Phenotype (%) [3, 9]: 17% and 19% | Total Cell Count [3, 9]: 742 and 573
